Reference: ChEMBL document CHEMBL2202977, “Optimization and structure-activity relationships of a series of potent inhibitors of methicillin-resistant Staphylococcus aureus (MRSA) pyruvate kinase as novel antimicrobial agents” (Bioorg Med Chem, 2012)
Converted amounts (≈) assume the structure as drawn.

Assays:
Staphylococcus aureus [1] = test: Antimicrobial activity against Staphylococcus aureus ATCC 25923 after 24 hrs broth microdilution method; type: functional
Procedure, shortened: (§1)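 MIC taken as the minimum concentration giving >98% growth inhibition of the named S. aureus strain (RN4220, ATCC 25923 or ATCC 29213). Values are single determinations or averages of n determinations. Vancomycin was run as control.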

[2] = target: T1, Pyruvate kinase (Staphylococcus aureus (strain MRSA252)) (UniProt Q6GG09); test: Inhibition of methicillin-resistant Staphylococcus aureus 252 pyruvate kinase at 1 uM by LDH assay; conditions: Staphylococcus aureus subsp. aureus MRSA252
T1 sequence (whole entry): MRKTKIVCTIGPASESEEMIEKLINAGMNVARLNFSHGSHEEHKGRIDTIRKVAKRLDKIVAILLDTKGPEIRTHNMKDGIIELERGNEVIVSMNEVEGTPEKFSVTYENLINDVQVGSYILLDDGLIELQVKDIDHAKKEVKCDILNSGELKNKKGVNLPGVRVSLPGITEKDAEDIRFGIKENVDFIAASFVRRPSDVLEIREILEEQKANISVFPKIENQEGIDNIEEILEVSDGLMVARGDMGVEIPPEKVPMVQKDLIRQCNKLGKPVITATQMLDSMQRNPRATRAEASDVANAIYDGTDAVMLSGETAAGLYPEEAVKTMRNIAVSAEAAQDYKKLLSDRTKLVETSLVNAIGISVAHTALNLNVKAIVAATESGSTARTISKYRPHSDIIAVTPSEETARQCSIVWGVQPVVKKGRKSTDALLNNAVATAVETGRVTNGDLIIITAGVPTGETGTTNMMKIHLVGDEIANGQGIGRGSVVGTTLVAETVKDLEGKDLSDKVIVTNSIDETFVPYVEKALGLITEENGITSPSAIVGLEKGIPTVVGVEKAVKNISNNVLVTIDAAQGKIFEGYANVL
Procedure, shortened: (§2)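 MRSA pyruvate kinase activity was measured by a previously described procedure. IC50 was calculated from triplicate 15-point titrations, or averaged over n such determinations. Where no IC50 was obtained, the value is % inhibition at the highest concentration tested.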

Staphylococcus aureus [3] = test: Antimicrobial activity against Staphylococcus aureus ATCC 29213 after 24 hrs broth microdilution method; type: functional; procedure, shortened: as §1
Pyruvate kinase = target: T2, Pyruvate kinase (Staphylococcus aureus (strain MRSA252), UniProt Q6GG09); test: Inhibition of methicillin-resistant Staphylococcus aureus 252 pyruvate kinase by LDH assay; parameters: species or system Staphylococcus aureus subsp. aureus MRSA252; procedure, shortened: as §2
T2 sequence (Q6GG09 whole entry): T1 sequence (whole entry)

Staphylococcus aureus [4] = test: Antimicrobial activity against Staphylococcus aureus RN4220 after 24 hrs broth microdilution method; type: functional; procedure, shortened: as §1
THP-1 [5] = test: Cytotoxicity against human THP1 cells assessed as cell death at 6.25 uM after 24 hrs by MTS assay; type: cell-based; conditions: thp-1, 24 h
Procedure, shortened: (§3)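 THP-1 cells were exposed to test agent at 25 µM and 6.25 µM. Read-out was percentage of dead cells.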

THP-1 [6] = test: Cytotoxicity against human THP1 cells assessed as cell death at 25 uM after 24 hrs by MTS assay; type: cell-based; conditions: thp-1, 24 h; procedure, shortened: as §3
[7] = target: T1, Pyruvate kinase (Staphylococcus aureus (strain MRSA252)); test: Inhibition of methicillin-resistant Staphylococcus aureus 252 pyruvate kinase at 10 uM by LDH assay; conditions: Staphylococcus aureus subsp. aureus MRSA252; procedure, shortened: as §2
[8] = target: Pyruvate kinase PKM (Homo sapiens) (UniProt P14618); test: Inhibition of human pyruvate kinase M2 at 10 uM by LDH assay
Procedure, shortened: (§4)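 Selected compounds were tested against mammalian PK isoforms M1, M2, R and L at the highest concentration, 10 µM. Results are given as percent inhibition.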

[9] = target: Pyruvate kinase PKM (Homo sapiens) (UniProt P14618); test: Inhibition of human pyruvate kinase M1 at 10 uM by LDH assay; procedure, shortened: as §4
[10] = target: Pyruvate kinase PKLR (Homo sapiens) (UniProt P30613); test: Inhibition of human pyruvate kinase R at 10 uM by LDH assay; procedure, shortened: as §4
[11] = target: Pyruvate kinase PKLR (Homo sapiens) (UniProt P30613); test: Inhibition of human pyruvate kinase L at 10 uM by LDH assay; procedure, shortened: as §4

Sequence of Pyruvate kinase PKLR (Homo sapiens) (P30613 whole entry, looked up): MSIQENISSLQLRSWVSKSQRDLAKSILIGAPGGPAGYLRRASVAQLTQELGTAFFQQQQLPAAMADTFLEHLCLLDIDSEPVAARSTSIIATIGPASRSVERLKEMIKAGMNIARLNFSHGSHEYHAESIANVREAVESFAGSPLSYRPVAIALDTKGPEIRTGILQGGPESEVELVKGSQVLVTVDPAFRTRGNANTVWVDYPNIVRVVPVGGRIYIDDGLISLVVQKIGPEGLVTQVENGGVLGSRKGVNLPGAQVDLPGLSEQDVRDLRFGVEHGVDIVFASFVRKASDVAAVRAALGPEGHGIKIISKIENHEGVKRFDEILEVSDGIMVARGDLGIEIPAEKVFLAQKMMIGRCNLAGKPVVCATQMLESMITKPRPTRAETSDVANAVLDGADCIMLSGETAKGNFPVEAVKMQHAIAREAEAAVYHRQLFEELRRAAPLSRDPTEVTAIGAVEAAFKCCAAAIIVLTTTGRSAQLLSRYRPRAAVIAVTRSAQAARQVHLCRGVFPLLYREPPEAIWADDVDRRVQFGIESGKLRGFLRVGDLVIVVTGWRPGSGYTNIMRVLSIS
Sequence of Pyruvate kinase PKM (Homo sapiens) (P14618 2-531 limits assumed): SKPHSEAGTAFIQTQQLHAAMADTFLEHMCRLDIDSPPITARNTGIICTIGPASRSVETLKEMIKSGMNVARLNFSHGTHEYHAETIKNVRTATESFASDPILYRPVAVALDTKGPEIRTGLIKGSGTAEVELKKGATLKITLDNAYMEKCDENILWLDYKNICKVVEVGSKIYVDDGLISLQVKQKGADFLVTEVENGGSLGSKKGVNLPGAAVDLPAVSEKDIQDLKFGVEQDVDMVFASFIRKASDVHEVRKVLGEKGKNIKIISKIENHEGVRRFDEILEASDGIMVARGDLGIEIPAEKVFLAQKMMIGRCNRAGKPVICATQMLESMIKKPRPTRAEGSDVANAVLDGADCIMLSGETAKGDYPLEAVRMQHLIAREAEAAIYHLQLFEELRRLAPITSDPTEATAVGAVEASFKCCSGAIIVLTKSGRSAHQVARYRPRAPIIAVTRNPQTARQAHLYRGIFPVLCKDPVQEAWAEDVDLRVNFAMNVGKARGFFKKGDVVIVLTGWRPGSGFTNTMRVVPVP

Structure (SMILES): CC(=NNC(=O)c1cc(Br)ccc1O)c1cc2cc(O)ccc2n1C (mixture of isomers)
- MIC>98 (Staphylococcus aureus [1]): >64 µg/mL
- inhibition [2]: 54%

Structure (SMILES): C/C(=N\NC(=O)c1cc(Br)ccc1O)c1cc2c(F)c(F)c(F)cc2[nH]1
- MIC>98 (Staphylococcus aureus [3]): >85 µg/mL
- IC50 (Pyruvate kinase): 0.015 µM

Structure (SMILES): C/C(=N\NC(=O)c1cc2ccccc2cc1O)c1cc2ccccc2[nH]1
- MIC>98 (Staphylococcus aureus [3]): >64 µg/mL
- IC50 (Pyruvate kinase): 0.042 µM

Structure (SMILES): C/C(=N\NC(=O)c1cc(Br)ccc1O)c1cc2cc(O)ccc2[nH]1
- MIC>98 (Staphylococcus aureus [1]): >64 µg/mL
- IC50 (Pyruvate kinase): 0.214 µM

Structure (SMILES): CCC(=NNC(=O)c1cc(Br)ccc1O)c1cc2cc(Br)ccc2n1C (mixture of isomers)
- MIC>98 (Staphylococcus aureus [3]): 2 µg/mL
- IC50 (Pyruvate kinase): 0.168 µM

Structure (SMILES): C/C(=N\NC(=O)c1cc(Br)ccc1O)c1cc2cc(-c3ccccc3)ccc2[nH]1
- MIC>98 (Staphylococcus aureus [4]): >90 µg/mL
- inhibition [2]: 0%

Structure (SMILES): C/C(=N\NC(=O)c1cc(Br)ccc1O)c1cc2ccc(Br)cc2[nH]1
- MIC>98 (Staphylococcus aureus [1]): >64 µg/mL
- IC50 (Pyruvate kinase): 0.024 µM

Structure (SMILES): CC/C(=N\NC(=O)c1cc(Br)ccc1O)c1cc2cc(Br)ccc2[nH]1
- MIC>98 (Staphylococcus aureus [3]): 4 µg/mL (≈ 8.6 µM)
- IC50 (Pyruvate kinase): 0.049 µM

Structure (SMILES): CCOCOc1ccccc1C(=O)N/N=C(\C)c1cc2cc(Br)ccc2[nH]1
- MIC>98 (Staphylococcus aureus [3]): >64 µg/mL
- IC50 (Pyruvate kinase): 0.251 µM

Structure (SMILES): CC(C)(C)/C(=N/NC(=O)c1cc(Br)ccc1O)c1cc2ccccc2[nH]1
- Activity (THP-1 [5]): 42%
- Activity (THP-1 [6]): 50%
- inhibition [7]: 0%
- MIC>98 (Staphylococcus aureus [4]): 83 µg/mL (≈ 200 µM)

Structure (SMILES): CC(=NNC(=O)c1cc(Br)ccc1O)c1cc2c(F)c(F)c(F)cc2n1C (mixture of isomers)
- MIC>98 (Staphylococcus aureus [3]): 2 µg/mL
- IC50 (Pyruvate kinase): 0.055 µM

Structure (SMILES): COc1ccc(Br)cc1C(=O)N/N=C/c1cc2ccccc2[nH]1
- MIC>98 (Staphylococcus aureus [3]): >64 µg/mL
- IC50 (Pyruvate kinase): 0.451 µM

Structure (SMILES): C/C(=N\NC(=O)c1cc2ccccc2cc1O)c1cc2cc(Br)ccc2[nH]1
- MIC>98 (Staphylococcus aureus [3]): >64 µg/mL
- IC50 (Pyruvate kinase): 0.026 µM

Structure (SMILES): COc1ccc(Br)cc1C(=O)N(C)/N=C(\C)c1cc2ccccc2[nH]1
- MIC>98 (Staphylococcus aureus [1]): >80 µg/mL
- inhibition [2]: 33%

Structure (SMILES): C/C(=N\NC(=O)c1cc(I)ccc1O)c1cc2ccccc2[nH]1
- inhibition [8]: -1.3%
- inhibition [9]: 0%
- inhibition [10]: 0.9%
- inhibition [11]: -1.6%
- IC50 (Pyruvate kinase): 0.151 µM
- inhibition [7]: 97%
- MIC>98 (Staphylococcus aureus [4]): >84 µg/mL

Structure (SMILES): Cn1c(/C(=N\NC(=O)c2cc(Br)ccc2O)C(C)(C)C)cc2ccccc21
- Activity (THP-1 [5]): 25%
- Activity (THP-1 [6]): 73%
- inhibition [7]: 0%
- MIC>98 (Staphylococcus aureus [4]): 10.7 µg/mL (≈ 25 µM)

Structure (SMILES): CC(=NNC(=O)c1cc(I)ccc1O)c1cc2ccccc2n1C (mixture of isomers)
- inhibition [8]: -2%
- inhibition [9]: -5.3%
- inhibition [10]: 4.7%
- inhibition [11]: 4.4%
- IC50 (Pyruvate kinase): 0.483 µM
- inhibition [7]: 94.2%
- MIC>98 (Staphylococcus aureus [4]): 5.4 µg/mL

Structure (SMILES): CC/C(=N\NC(=O)c1cc2ccccc2cc1O)c1cc2c(F)c(F)c(F)cc2[nH]1
- MIC>98 (Staphylococcus aureus [3]): >64 µg/mL
- IC50 (Pyruvate kinase): 0.031 µM

Structure (SMILES): CC/C(=N\NC(=O)c1cc2ccccc2cc1O)c1cc2c(F)c(F)c(F)cc2n1C
- MIC>98 (Staphylococcus aureus [3]): 32 µg/mL (≈ 75.2 µM)
- IC50 (Pyruvate kinase): 0.052 µM

Structure (SMILES): CCOc1ccc(Br)cc1C(=O)N/N=C(\C)c1cc2ccccc2[nH]1
- MIC>98 (Staphylococcus aureus [3]): >64 µg/mL
- IC50 (Pyruvate kinase): 0.063 µM

Structure (SMILES): C/C(=N\NC(=O)c1cc2ccccc2cc1O)c1cc2c(F)c(F)c(F)cc2n1C
- MIC>98 (Staphylococcus aureus [3]): >64 µg/mL
- IC50 (Pyruvate kinase): 0.059 µM

Structure (SMILES): CC(=NNC(=O)c1cc(Br)ccc1O)c1cc2ccccc2n1C (mixture of isomers)
- inhibition [8]: 0.4%
- inhibition [9]: -3.7%
- MIC>98 (Staphylococcus aureus [3]): 7.7 µg/mL
- inhibition [10]: 2.6%
- IC50 (Pyruvate kinase): 0.381 µM
- inhibition [7]: 96.3%

Structure (SMILES): CC/C(=N\NC(=O)c1cc2ccccc2cc1O)c1cc2cc(Br)ccc2[nH]1
- inhibition [8]: 3%
- inhibition [9]: 5.6%
- MIC>98 (Staphylococcus aureus [3]): 16 µg/mL (≈ 36.7 µM)
- inhibition [10]: -3.4%
- inhibition [11]: -0.2%
- IC50 (Pyruvate kinase): 0.018 µM
- inhibition [7]: 99.6%

Structure (SMILES): COc1c(Br)cc(Br)cc1C(=O)N/N=C(\C)c1cc2ccccc2[nH]1
- MIC>98 (Staphylococcus aureus [1]): >93 µg/mL
- inhibition [2]: 57%

Structure (SMILES): C/C(=N\NC(=O)c1cc(Cl)ccc1O)c1cc2ccccc2[nH]1
- MIC>98 (Staphylococcus aureus [4]): >64 µg/mL
- inhibition [2]: 36%

Structure (SMILES): C/C(=N\NC(=O)c1cc(Br)ccc1O)c1nc2ccccc2[nH]1
- inhibition [8]: 6.7%
- inhibition [9]: 7.6%
- inhibition [10]: -1.4%
- inhibition [11]: 2.1%
- IC50 (Pyruvate kinase): 0.091 µM
- inhibition [7]: 96.4%
- MIC>98 (Staphylococcus aureus [4]): >187 µg/mL

Structure (SMILES): C/C(=N\NC(=O)c1cc(Br)ccc1O)c1cc2ccccc2[nH]1
- inhibition [8]: 4.3%
- inhibition [9]: 4.6%
- inhibition [10]: -8.7%
- inhibition [11]: -6.9%
- IC50 (Pyruvate kinase): 0.085 µM
- inhibition [7]: 98.1%
- MIC>98 (Staphylococcus aureus [4]): >186 µg/mL

Structure (SMILES): Cn1c(C(=NNC(=O)c2cc(Br)ccc2O)c2ccccc2)cc2ccccc21 (mixture of isomers)
- Activity (THP-1 [5]): 19%
- Activity (THP-1 [6]): 78%
- IC50 (Pyruvate kinase): 6.04 µM
- MIC>98 (Staphylococcus aureus [4]): 1.4 µg/mL

Structure (SMILES): C/C(=N\NC(=O)c1cc(Br)ccc1O)c1cc2cc(Cl)ccc2[nH]1
- inhibition [8]: 4.6%
- inhibition [9]: 4.4%
- inhibition [10]: 2.4%
- inhibition [11]: 0.1%
- IC50 (Pyruvate kinase): 0.052 µM
- inhibition [7]: 80.1%
- MIC>98 (Staphylococcus aureus [4]): >81 µg/mL

Structure (SMILES): O=C(N/N=C/c1cc2ccccc2[nH]1)c1cc(Br)ccc1O
- inhibition [8]: -1.4%
- inhibition [9]: -7.2%
- inhibition [10]: -0.5%
- inhibition [11]: 0.2%
- IC50 (Pyruvate kinase): 0.863 µM
- inhibition [7]: 89.9%
- MIC>98 (Staphylococcus aureus [4]): >179 µg/mL

Structure (SMILES): CCC(=NNC(=O)c1cc2ccccc2cc1O)c1cc2cc(Br)ccc2n1C (mixture of isomers)
- inhibition [8]: -0.8%
- inhibition [9]: 0%
- MIC>98 (Staphylococcus aureus [3]): 1 µg/mL
- inhibition [10]: -0.6%
- inhibition [11]: -5.6%
- IC50 (Pyruvate kinase): 0.079 µM
- inhibition [7]: 97.7%

Structure (SMILES): CC(=NNC(=O)c1cc2ccccc2cc1O)c1cc2cc(Br)ccc2n1C (mixture of isomers)
- MIC>98 (Staphylococcus aureus [3]): >64 µg/mL
- IC50 (Pyruvate kinase): 0.115 µM
